Measured values from publication PMC3328401 (Journal of Medicinal Chemistry, 2012).

Columns and labels:
[1] = system: LS 174T cells; assay: Concentration-dependent uptake; type: cell-based, human; details: 3 h exposure, estimated
[2] = Chemical hydrolysis of cycloSal phosphate triesters in phosphate buffer; type: physicochemical; details: phosphate buffer 50 mM, pH 7.3, 37°C, ~15% acetonitrile
[3] = system: OVCAR-3 cells; assay: Concentration-dependent uptake; type: cell-based, human; details: OVCAR-3, 3 h exposure, estimated
[4] = system: U-87 MG glioblastoma cells; assay: Clonogenic survival; type: cell-based, human; details: U-87, after eight weeks in culture
[5] = Lipophilicity, shake-tube method n-octanol/phosphate buffered saline; type: physicochemical; details: n-octanol / phosphate buffered saline 10 mM, pH 6.8
[6] = system: OVCAR-3 cells; assay: Subcellular distribution of 125I-labeled reagents; type: cell-based, human; details: for ^125I in cytoplasm, 24 hours / ^125I in nucleus, 24 hours: 1 h incubation then 24 h in fresh nonradioactive medium; for ^125I in cytoplasm, 1 hour / ^125I in nucleus, 1 hour: 1 h incubation, 55.5 kBq/mL
Procedure, shortened: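 OVCAR-3 cells were kept in RPMI-1640 with insulin, 2 mM L-glutamine and 20% FBS and expanded as intraperitoneal xenografts in athymic nude mice. Cells in six T150 flasks attached overnight, then were exposed 1 h to ¹²⁵I compound (55.5 kBq/mL). Three flasks were processed immediately and three after 24 h in fresh medium. Cells were trypsinized, counted, fractionated into nuclear/cytoplasmic compartments and gamma-counted.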

[7] = system: OVCAR-3 cells; assay: Uptake kinetics; type: cell-based, human
Procedure, shortened: (§1)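 Cells were plated at 2×10⁵/well in 6-well plates in 3 mL growth medium: OVCAR-3 in RPMI-1640 with 20% FBS, LS 174T in EMEM with 10% FBS. After 24 h, radiolabeled compound (~13.6–46.9 kBq/mL) was added at staggered times, up to 360 min, in triplicate. Medium was gamma-counted for radioactive concentration. Cells were washed twice with ice-cold PBS, trypsinized and gamma-counted for cell-associated activity.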

[8] = system: U-87 MG cells; assay: Subcellular distribution and DNA retention of 125I; type: cell-based, human
Procedure, shortened: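 U-87 MG cells (~1×10⁶ per T75, EMEM with 10% FBS) were grown 24 h, then given radiolabeled compound for 1 h. They were processed immediately or after 24 h in fresh nonradioactive medium. Pellets (1,000 rpm, 4°C, 15 min) were fractionated with nuclear/cytoplasmic extraction reagents into cytoplasm, soluble nuclear and DNA fractions, which were gamma-counted. DNA-bound ¹²⁵I was also measured after genomic-tip DNA isolation. Longer exposures of 40–144 h were also run.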

[9] = system: LS 174T cells; assay: Uptake kinetics; type: cell-based, human
[10] = system: LS 174T colorectal adenocarcinoma cells; assay: Clonogenic survival and cell-retained 125I; type: cell-based, human; details: 4 h, 185 kBq/mL
Procedure, shortened: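 LS 174T cells (2×10⁶ per T75) attached ~18 h, then exposed 4 h at 37°C to radiolabeled compound (185 kBq) or to nonradioactive medium for controls. Cells were washed, trypsinized and counted for viability. 1 mL of a 1×10⁶ cells/mL suspension was gamma-counted for cell-associated ¹²⁵I. Cells were plated in duplicate T25 flasks at 1,000, 500 and 100 cells/flask. Methanol-fixed colonies were scored after three weeks. Surviving fraction is treated/control colonies.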

[11] = system: LS 174T and OVCAR-3 cancer cell lines; assay: Uptake kinetics, cell-associated activity after 3 h; type: cell-based, human; details: after 3 h incubation
Procedure, shortened: as §1

[12] = molecular target: human BChE (Homo sapiens, UniProt P06276); assay: Gel electrophoresis/autoradiography of radioactive compounds with BChE; type: binding; details: BChE 0.02 U or increasing activities, 30 min
Procedure, shortened: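 Radioactive compounds with human BChE were run on native and nonreducing SDS-PAGE gels at constant 150 V or 190 V for 1 h. Gels were exposed to autoradiography film at −80°C for 1–48 h, depending on applied radioactivity. Native gels were stained for BChE activity with 1 mM butyrylthiocholine iodide as substrate (Karnovsky–Roots method).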

[13] = Solubility in aqueous media; details: aqueous media / water
[14] = after intratumor injections; cited from earlier work
[15] = intravenously administered; cited from earlier work

human BChE, sequence (P06276 29-602): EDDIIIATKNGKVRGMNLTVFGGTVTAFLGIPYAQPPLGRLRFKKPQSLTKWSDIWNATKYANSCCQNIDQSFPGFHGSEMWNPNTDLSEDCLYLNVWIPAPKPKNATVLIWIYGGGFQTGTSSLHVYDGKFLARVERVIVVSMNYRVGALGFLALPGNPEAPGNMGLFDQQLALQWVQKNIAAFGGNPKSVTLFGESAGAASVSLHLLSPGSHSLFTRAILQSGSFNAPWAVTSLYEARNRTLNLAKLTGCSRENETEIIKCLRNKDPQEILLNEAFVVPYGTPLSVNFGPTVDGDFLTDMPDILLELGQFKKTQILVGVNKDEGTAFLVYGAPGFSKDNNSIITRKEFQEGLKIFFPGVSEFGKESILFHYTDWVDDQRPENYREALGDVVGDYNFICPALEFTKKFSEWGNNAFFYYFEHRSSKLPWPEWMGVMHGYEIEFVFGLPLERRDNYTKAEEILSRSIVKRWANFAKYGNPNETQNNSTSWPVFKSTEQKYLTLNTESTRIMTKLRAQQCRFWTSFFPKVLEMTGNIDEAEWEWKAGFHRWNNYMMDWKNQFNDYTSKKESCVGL

## O=c1[nH]c(=O)n([C@H]2C[C@H](O)[C@@H](COP3(=O)OCc4ccccc4O3)O2)cc1[125I] (stereo partly shown) [6b-fast, 5-[^125I]-Iodo-5′-O-cycloSaligenyl-2′-deoxyuridine Monophosphate]
[1]
  Bmax: ~ 1,300 molecules/cell
[2]
  k (rate of hydrolysis): 0.00225 min⁻¹
[3]
  Bmax: ~ 7,400 molecules/cell
[4]
  colony formation: failed to produce any colonies

## O=c1[nH]c(=O)n([C@H]2C[C@H](O)[C@@H](COP3(=O)OCc4ccccc4O3)O2)cc1[125I] (stereo partly shown) [6b-slow, 5-[^125I]-Iodo-5′-O-cycloSaligenyl-2′-deoxyuridine Monophosphate]
[5]
  Log P: 0.66 (± 0.03)
[6]
  ^125I in cytoplasm, 24 hours: 6.0 (0.7) cpm/10^3 cells (std dev)
  ^125I in nucleus, 24 hours: 31.3 (6.0) cpm/10^3 cells (std dev)
  ^125I in cytoplasm, 1 hour: 14.8 (6.8) cpm/10^3 cells (std dev)
  ^125I in nucleus, 1 hour: 4.9 (2.5) cpm/10^3 cells (std dev)
[1]
  Bmax: ~ 6,800 molecules/cell
[2]
  k (rate of hydrolysis): 0.00152 min⁻¹
[3]
  Bmax: > 50,000 molecules/cell
[7]; OVCAR-3, after 90 min
  uptake ratio of slow to fast diastereomer: ~ 1.7
[7]; OVCAR-3, up to 90 min
  uptake rate, slow relative to fast diastereomer: 6.5 ×
[8]; U-87, 40-h incubation, 19.6 kBq/mL, genomic tips method
  125I accumulated in DNA: 1.18 (0.11) mBq ^125I/cell
[4]
  colony formation: failed to produce any colonies
[9]; after 90 min
  uptake ratio of slow to fast diastereomer: ~ 1.7
[9]; up to 90 min
  uptake rate, slow relative to fast diastereomer: 4.6 ×

## Cc1cccc2c1OP(=O)(OC[C@H]1O[C@@H](n3cc([125I])c(=O)[nH]c3=O)C[C@@H]1O)OC2 (stereo partly shown) [7b-fast, 5-[^125I]-Iodo-5′-O-cyclo(3-methylSaligenyl)-2′-deoxyuridine Monophosphate]
[2]
  k (rate of hydrolysis): 0.000544 min⁻¹
[10]
  125I retained per cell: 0.196 (0.06) mBq ^125I/cell

## Cc1cccc2c1OP(=O)(OC[C@H]1O[C@@H](n3cc([125I])c(=O)[nH]c3=O)C[C@@H]1O)OC2 (stereo partly shown) [7b-slow, 5-[^125I]-Iodo-5′-O-cyclo(3-methylSaligenyl)-2′-deoxyuridine Monophosphate]
[6]
  ^125I in cytoplasm, 24 hours: 1.8 (0.6) cpm/10^3 cells (std dev)
  ^125I in nucleus, 24 hours: 29.3 (7.0) cpm/10^3 cells (std dev)
  ^125I in cytoplasm, 1 hour: 13.0 (1.3) cpm/10^3 cells (std dev)
  ^125I in nucleus, 1 hour: 5.4 (0.4) cpm/10^3 cells (std dev)
[2]
  k (rate of hydrolysis): 0.000463 min⁻¹
[7]
  cell-associated radioactivity, OVCAR-3 compared to LS 174T: 1.7 ×
[7]; OVCAR-3, after 6 h
  ratio of slow to fast uptake: 3.5
[10]
  125I retained per cell: 0.566 (0.333) mBq ^125I/cell
  surviving fraction: 0.63 (0.22) mBq
[9]; after 6 h
  ratio of slow to fast uptake: 3.0

## CC(C)(C)c1cc(C(C)(C)C)c2c(c1F)COP(=O)(OC[C@H]1O[C@@H](n3cc([125I])c(=O)[nH]c3=O)C[C@@H]1O)O2 (stereo partly shown) [8b-fast, 5-[^125I]-Iodo-5′-O-[cyclo-3,5-di-(tert-butyl)-6-fluoroSaligenyl]-2′-deoxyuridine Monophosphate]
[11]
  cell associated activity relative to the corresponding 6b diastereomer: > 110 ×
  cell associated activity relative to the corresponding 7b diastereomer: > 20 ×

## CC(C)(C)c1cc(C(C)(C)C)c2c(c1F)COP(=O)(OC[C@H]1O[C@@H](n3cc([125I])c(=O)[nH]c3=O)C[C@@H]1O)O2 (stereo partly shown) [8b-slow, 5-[^125I]-Iodo-5′-O-[cyclo-3,5-di-(tert-butyl)-6-fluoroSaligenyl]-2′-deoxyuridine Monophosphate]
[11]
  cell associated activity relative to the corresponding 6b diastereomer: ~ 180 ×
  cell associated activity relative to the corresponding 7b diastereomer: 35 ×
[6]
  ^125I in cytoplasm, 24 hours: 2.8 (0.7) cpm/10^3 cells (std dev)
  ^125I in nucleus, 24 hours: 91.6 (5.7) cpm/10^3 cells (std dev)
  ^125I in cytoplasm, 1 hour: 87.3 (7.5) cpm/10^3 cells (std dev)
  ^125I in nucleus, 1 hour: 7.8 (0.6) cpm/10^3 cells (std dev)
[12]
  binding to BChE on gel autoradiograph: BChE activity-dependent binding

## CC(C)(C)c1cc(C(C)(C)C)c2c(c1F)COP(=O)(OC[C@H]1O[C@@H](n3cc(I)c(=O)[nH]c3=O)C[C@@H]1F)O2 (stereo partly shown) [24-slow, 5-Iodo-5′-O-[cyclo-3,5-Di-(tert-butyl)-6-fluoroSaligenyl]-3′-fluoro-2′,3′-dideoxyuridine Monophosphate]
[2]
  k (rate of hydrolysis): 0.000222 min⁻¹

## CC(C)(C)c1cc(C(C)(C)C)c2c(c1F)COP(=O)(OC[C@H]1O[C@@H](n3cc([125I])c(=O)[nH]c3=O)C[C@@H]1F)O2 (stereo partly shown) [24b, 5-[^125I]-Iodo-5′-O-[cyclo-3,5-Di-(tert-butyl)-6-fluoroSaligenyl]-3′-fluoro-2′,3′-dideoxyuridine]
[13]
  solubility: low solubility

## CC(C)(C)c1cc(C(C)(C)C)c2c(c1F)COP(=O)(OC[C@H]1O[C@@H](n3cc([125I])c(=O)[nH]c3=O)C[C@@H]1F)O2 (stereo partly shown) [24b-fast, 5-[^125I]-Iodo-5′-O-[cyclo-3,5-Di-(tert-butyl)-6-fluoroSaligenyl]-3′-fluoro-2′,3′-dideoxyuridine]
[2]
  k (rate of hydrolysis): 0.000301 min⁻¹

## CC(C)(C)c1cc(C(C)(C)C)c2c(c1F)COP(=O)(OC[C@H]1O[C@@H](n3cc([125I])c(=O)[nH]c3=O)C[C@@H]1F)O2 (stereo partly shown) [24b-slow, 5-[^125I]-Iodo-5′-O-[cyclo-3,5-Di-(tert-butyl)-6-fluoroSaligenyl]-3′-fluoro-2′,3′-dideoxyuridine]
[12]
  binding to BChE on gel autoradiograph: BChE activity-dependent binding
[2]
  k (rate of hydrolysis): 0.000224 min⁻¹
[8]; U-87 MG, 1 h treatment
  uptake and retention lower in the cytoplasm, nucleus and DNA: ~ 20 ×
[8]; U-87 MG, 24 h in fresh medium
  presence in intracellular compartments at 24 h: practically undetectable

## O=c1[nH]c(=O)n([C@H]2C[C@H](O)[C@@H](CO)O2)cc1[125I] [^125IUdR, 5-[^125I]Iodo-2′-deoxyuridine]
[14]
  injected ^125IUdR associated with one gram of tumor: ~ 0.02%
  tumor uptake, range: 0.001–0.06 % ID/g
[15]
  time to destruction in circulation: within a few min

## CC(C)(C)c1cc(C(C)(C)C)c2c(c1F)COP(=O)(OC[C@H]1O[C@@H](n3cc(I)c(=O)[nH]c3=O)C[C@@H]1O)O2 (stereo partly shown) [compound 8, 5-Iodo-5′-O-[cyclo-3,5-di-(tert-butyl)-6-fluoroSaligenyl]-2′-deoxyuridine Monophosphate]
[13]
  solubility: lower water solubility

## CC(C)(C)c1cc(C(C)(C)C)c2c(c1F)COP(=O)(O[C@H]1C[C@H](n3cc(I)c(=O)[nH]c3=O)O[C@@H]1CO)O2 (stereo partly shown) [compound 14, 5-Iodo-3′-O-[cyclo-3,5-di-(tert-butyl)-6-fluoroSaligenyl]-2′-deoxyuridine Monophosphate]
[13]
  solubility: lower water solubility

## CC(C)(C)c1cc(C(C)(C)C)c2c(c1F)COP(=O)(OC[C@H]1O[C@@H](n3cc(I)c(=O)[nH]c3=O)C[C@@H]1F)O2 (stereo partly shown) [compound 24, 5-Iodo-5′-O-[cyclo-3,5-Di-(tert-butyl)-6-fluoroSaligenyl]-3′-fluoro-2′,3′-dideoxyuridine Monophosphate]
[13]
  solubility: lower water solubility
